# Experimental data gathered from unrelated publications.
# INSR: Insulin receptor (INSR, Homo sapiens, UniProt P06213)
# INSR phosphorylated: Insulin receptor, phosphorylated (INSR, Homo sapiens, UniProt P06213)
Compound,target,read-out,action,technique,tested at,quantity,value
CN(C)C1CCN(CC#Cc2nn(C3CCCC3)c3nc(NCc4ccccc4)ncc23)C1 (centres unmarked),INSR,enzyme activity,inhibitor,FRET,0.1 µM,inhibition,7%
CNCc1ccc(-c2cc(-c3nc(-c4ccc(S(=O)(=O)C(C)C)cc4)cnc3N)on2)cc1,INSR,enzyme activity,inhibitor,,2 µM,inhibition,0%
O=C1NC(=O)c2cc(Nc3ccc(F)cc3)c(Nc3ccc(F)cc3)cc21,INSR,cell-free assay,,,0.5 µM,remaining signal,98.3%
CC/C(=N\NC(=O)NCc1cccc(O)c1)c1ccc(O)c(C)c1O,INSR,enzyme activity,inhibitor,,0.1 µM,inhibition,0.1%
O=C(CSc1nc2nccnc2c(=O)n1CCc1ccccc1)Nc1nccs1,INSR,enzyme activity,inhibitor,,10 µM,inhibition,5%
O=C(O)[C@H]1[C@H](Cn2nnc3ccccc3c2=O)CC[C@@H]1C(=O)c1ccc(OCCC2CCOCC2)cc1,INSR,cell-free assay,,competition with immobilised ligand,1 µM,remaining binding,78%
COc1cc2ncnc(Nc3ccc(Oc4ccccc4)cc3C)c2cc1OC,INSR,enzyme activity,inhibitor,,1 µM,inhibition,-1%
O=C(NS(=O)(=O)c1ccc(NCC2CCOCC2)c([N+](=O)[O-])c1)c1ccc(N2CCN(Cc3ccc(C(F)(F)F)cc3-c3ccc(Cl)cc3)CC2)cc1Oc1cnc2[nH]ccc2c1,INSR,cell-free assay,,competition with immobilised ligand,1 µM,remaining binding,89%
CCCS(=O)(=O)Nc1ccc(F)c(C(=O)c2c[nH]c3ncc(-c4ccc(Cl)cc4)cc23)c1F,INSR,enzyme activity,inhibitor,,1 µM,inhibition,< 10%
CCC(=N\O)/C(C)=C/c1ccc(F)cc1,INSR,cell-free assay,,competition with immobilised ligand,1 µM,remaining binding,100%
Cc1ccc(C(=O)NCc2ccsc2)cc1C#Cc1cn(C(C)C)c2ncnc(N)c12,INSR,enzyme activity,inhibitor,,1 µM,activity vs control,82%
CNc1cccc2cc(C(=O)Nc3ccc(C(=O)O)cc3)c(=O)[nH]c12,INSR,enzyme activity,inhibitor,,10 µM,inhibition,5.2%
CNC(=O)c1ccccc1Nc1cc(Nc2ccc(N3CCOCC3)cc2OC)ncc1C(F)(F)F,INSR,enzyme activity,inhibitor,,1 µM,inhibition,> 50%
C[C@@H]1CN(c2cc(-c3nn(C)c4ccc(OC5(C)CC5)cc34)ncn2)C[C@H](C)O1,INSR,cell-free assay,,competition with immobilised ligand,1 µM,remaining binding,100%
CNC(=O)c1cc(Oc2ccc(NC(=O)Nc3ccc(Cl)c(C(F)(F)F)c3)cc2)ccn1,INSR,enzyme activity,inhibitor,,0.3 µM,inhibition,3%
CSc1cccnc1N1CCN(Cc2nc3ccccc3[nH]2)CC1,INSR,cell-free assay,,competition with immobilised ligand,1 µM,remaining binding,85%
COc1cc2c(Nc3ccc(Br)cc3F)ncnc2cc1OCC1CCN(C)CC1,INSR,cell-free assay,,,0.5 µM,remaining signal,102%
CC(C)(O)c1cncc(-c2nc3ccc(F)cc3n2C2CC2)c1,INSR,cell-free assay,,competition with immobilised ligand,1 µM,remaining binding,100%
O=C1Nc2ccc(Cl)cc2C1=Cc1cc(Cl)c(O)c(Cl)c1,INSR,cell-free assay,,,0.5 µM,remaining signal,99.2%
Cc1ccc(Nc2nccc(N(C)c3ccc4c(C)n(C)nc4c3)n2)cc1S(N)(=O)=O,INSR,enzyme activity,inhibitor,,10 µM,inhibition,27%
Cc1cc(NC(=O)c2cccc3cc(-c4cccc5[nH]nc(N)c45)ccc23)ccc1F,INSR phosphorylated,enzyme activity,inhibitor,,0.1 µM,activity vs control,91%
O=C(NCc1ncc(C(F)(F)F)cc1Cl)c1ccc2c(c1)C1(CCS(=O)(=O)CC1)[C@@H](C1CC1)N2S(=O)(=O)c1ccc(F)cc1,INSR,cell-free assay,,competition with immobilised ligand,1 µM,remaining binding,100%
CN1CC(Oc2cnc(C#N)cc2-c2ccn3nc(NC(=O)C4CC4)cc3c2)C1,INSR phosphorylated,enzyme activity,inhibitor,,1 µM,inhibition,1%
